Measured values taken from ChEMBL document CHEMBL2086284, “(Z)-1-aryl-3-arylamino-2-propen-1-ones, highly active stimulators of tubulin polymerization: synthesis, structure-activity relationship (SAR), tubulin polymerization, and cell growth inhibition studies” (J Med Chem, 2012).
Calls of active or inactive are those of the source. No cut-off for these calls is given here.

How the values were obtained:
DU-145 [1] = assay: Cytotoxicity against androgen receptor-deficient human DU145 cells after 96 hrs by trypan blue exclusion assay; assay type: functional, cell-based; settings: DU-145, 96 h
Outline: (§1)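 Cells grown in DMEM or RPMI with 10% FBS and penicillin-streptomycin. Seeded at 1.0 × 10^5 cells/mL/well in 6-well dishes; compounds were added 24 h later at various concentrations. Viable cells were counted by trypan blue exclusion from duplicate wells after 96 h of treatment, giving a dose-response endpoint.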

K562 = assay: Cytotoxicity against human K562 cells after 96 hrs by trypan blue exclusion assay; assay type: functional, cell-based; settings: K562, 96 h; outline: as §1
HeLa [2] = assay: Inhibition of cytoplasmic microtubule polymerization in human HeLa cells at 0.005 uM after 18 hrs by FITC-conjugated DAPI staining based fluorescence microscopy; assay type: cell-based
Outline: (§2)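 HeLa grown on glass coverslips and exposed for 18 h to test agent (0.25 or 0.5 μM), paclitaxel or vincristine (0.005 μM), or DMSO. Cells were fixed in 4% paraformaldehyde, blocked, permeabilised, and stained with FITC anti-α-tubulin (1:400) and then DAPI (0.5 ug/mL). Mitotic spindles or interphase cytoplasmic microtubules were scored by fluorescence microscopy at 100x.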

[3] = Drug resistant, ratio of IC50 for human MESSA/DX5 cells to IC50 for human MESSA cells; assay type: functional, MES-SA
Outline: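 MES-SA uterine sarcoma cells and the P-glycoprotein-expressing multidrug-resistant MES-SA/DX5 sub-line were grown in DMEM or RPMI with 10% FBS. Cells were plated in 6-well dishes at 1.0 × 10^5 cells/mL/well, dosed at various concentrations 24 h later, and exposed for 96 h. Viable cells were counted by trypan blue exclusion from duplicate wells. The resistant/parental IC50 ratio was taken.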

[4] = Cytotoxicity against human MES-SA cells after 96 hrs by trypan blue exclusion assay; assay type: functional, cell-based; outline: as §1
[5] = Cytotoxicity against human MESSA/DX5 cells after 96 hrs by trypan blue exclusion assay; assay type: functional, cell-based; settings: MES-SA/Dx5, 96 h; outline: as §1
HeLa [6] = assay: Induction of mitotic arrest in human HeLa cells assessed as unbound chromosome outside metaphase plate at 0.005 uM after 18 hrs by FITC-conjugated DAPI staining based fluorescence microscopy; assay type: functional, cell-based; outline: as §2
BT-20 = assay: Cytotoxicity against estrogen receptor-deficient human BT20 cells after 96 hrs by trypan blue exclusion assay; assay type: functional, cell-based; settings: BT-20, 96 h; outline: as §1
MCF7 = assay: Cytotoxicity against human MCF7 cells expressing estrogen receptor after 96 hrs by trypan blue exclusion assay; assay type: functional, cell-based; settings: MCF7, 96 h; outline: as §1
SK-BR-3 = assay: Cytotoxicity against estrogen receptor-deficient human SKBR3 cells after 96 hrs by trypan blue exclusion assay; assay type: functional, cell-based; settings: SK-BR-3, 96 h; outline: as §1
BT-474 = assay: Cytotoxicity against human BT474 cells expressing estrogen receptor after 96 hrs by trypan blue exclusion assay; assay type: functional, cell-based; settings: BT-474, 96 h; outline: as §1
HeLa [7] = assay: Induction of mitotic arrest in human HeLa cells assessed as increase of phosphorylated histone H3 at Ser10 level at 1 uM after 24 hrs by Western blotting relative to control; assay type: functional
Outline: (§3)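 HeLa treated with 1 μM and harvested at set times. Pellets were frozen, then lysed in HEPES/Triton X-100/NaCl buffer, pH 7.5, with phosphatase and protease inhibitors. Blots were probed sequentially for phospho-histone H3 (Ser10), histone H3, cyclin B1, PLK-1 and BubR1, with GAPDH as loading control. Antibodies: primary 1:1000, secondary 1:10,000. Fold increase is relative to control. N=3.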

MIA PaCa-2 = assay: Cytotoxicity against human MIAPaCa2 cells after 96 hrs by trypan blue exclusion assay; assay type: functional, cell-based; settings: MIA PaCa-2, 96 h; outline: as §1
A549 = assay: Cytotoxicity against human A549 cells after 96 hrs by trypan blue exclusion assay; assay type: functional, cell-based; settings: A549, 96 h; outline: as §1
HeLa [8] = assay: Cytotoxicity against human HeLa cells after 96 hrs by trypan blue exclusion assay; assay type: functional, cell-based; outline: as §1
[9] = Cytotoxicity against human COLO320 cells after 96 hrs by trypan blue exclusion assay; assay type: functional, cell-based; settings: COLO 320, 96 h; outline: as §1
PANC-1 = assay: Cytotoxicity against human PANC1 cells after 96 hrs by trypan blue exclusion assay; assay type: functional, cell-based; settings: PANC-1, 96 h; outline: as §1
SK-MEL-28 = assay: Cytotoxicity against human SK-MEL-28 cells after 96 hrs by trypan blue exclusion assay; assay type: functional, cell-based; settings: SK-MEL-28, 96 h; outline: as §1
[10] = Cytotoxicity against human HTB-126 cells after 96 hrs by trypan blue exclusion assay; assay type: functional, cell-based; settings: HTB126, 96 h; outline: as §1
Caco-2 = assay: Cytotoxicity against human Caco2 cells after 96 hrs by trypan blue exclusion assay; assay type: functional, cell-based; settings: Caco-2, 96 h; outline: as §1
Raji = assay: Cytotoxicity against human Raji cells after 96 hrs by trypan blue exclusion assay; assay type: functional, cell-based; outline: as §1
SNU-5 = assay: Cytotoxicity against human SNU5 cells after 96 hrs by trypan blue exclusion assay; assay type: functional, cell-based; settings: SNU-5, 96 h; outline: as §1
NCI-N87 = assay: Cytotoxicity against human NCI-N87 cells after 96 hrs by trypan blue exclusion assay; assay type: functional, cell-based; settings: NCI-N87, 96 h; outline: as §1
HCT-15 = assay: Cytotoxicity against human HCT15 cells after 96 hrs by trypan blue exclusion assay; assay type: functional, cell-based; settings: HCT-15, 96 h; outline: as §1
DU-145 [11] = assay: Cell cycle arrest in human DU145 cells assessed as accumulation at G2/M phase after 24 hrs using propidium iodide staining by FACS analysis; assay type: functional, cell-based
Outline: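 DU145 plated at 1.0 × 10^6 cells per dish, treated 24 h later for 24 h across a range of concentrations. Cells were fixed in ice-cold 70% ethanol, stained with propidium iodide plus RNase A for 30 min at 37 °C, and DNA content was read by flow cytometry. Phases: G1 (2N), S (>2N<4N), G2/M (4N). N=3.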

DU-145 [12] = assay: Cell cycle arrest in human DU145 cells assessed as accumulation at G2/M phase at 2.5 uM by propidium iodide staining based FACS analysis; assay type: functional; settings: TDE = time-dependent effect
Outline: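 DU145 plated at 1.0 × 10^6 cells/dish and dosed 24 h later at 2.5 μM. Floating and trypsinised cells were pooled at 24, 48 and 72 h, fixed in ice-cold 70% ethanol for at least 24 h, stained 30 min at 37 °C with propidium iodide and RNase A, and analysed for DNA content by flow cytometry.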

HeLa [13] = assay: Induction of mitotic arrest in human HeLa cells assessed as increase of phosphorylated histone H3 at Ser10 level at 1 uM after 6 hrs by Western blotting; assay type: functional, cell-based; outline: as §3
HeLa [14] = assay: Induction of mitotic arrest in human HeLa cells assessed as increase of phosphorylated cyclin B1 level at 1 uM after 6 hrs by Western blotting relative to control; assay type: functional; outline: as §3
HeLa [15] = assay: Induction of mitotic arrest in human HeLa cells assessed as increase of phosphorylated Bcl2 level at 1 uM after 24 hrs by Western blotting relative to control; assay type: functional
HeLa [16] = assay: Induction of mitotic arrest in human HeLa cells assessed as increase of phosphorylated PLK1 level at 1 uM after 6 hrs by Western blotting relative to control; assay type: functional; outline: as §3
HeLa [17] = assay: Induction of mitotic arrest in human HeLa cells assessed as increase of phosphorylated BUBR1 level at 1 uM after 6 hrs by Western blotting relative to control; assay type: functional; outline: as §3
HeLa [18] = assay: Induction of apoptosis in human HeLa cells assessed as cleavage of PARP at 1 uM after 24 hrs by Western blot analysis; assay type: functional, cell-based
Outline: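 HeLa exposed to 1.0 μM for a time course. Lysates were resolved on 10% SDS-PAGE, blotted to nitrocellulose and probed with anti-PARP (primary 1:1000, secondary 1:10,000), with ECL detection. Cleaved PARP was taken as the apoptosis/caspase-3 marker. N=3.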

HeLa [19] = assay: Inhibition of cytoplasmic microtubule polymerization in human HeLa cells at 0.5 uM after 18 hrs by FITC-conjugated DAPI staining based fluorescence microscopy; assay type: cell-based; outline: as §2
HeLa [20] = assay: Induction of mitotic arrest in human HeLa cells assessed as unbound chromosome outside metaphase plate at 0.25 uM after 18 hrs by FITC-conjugated DAPI staining based fluorescence microscopy; assay type: functional, cell-based; outline: as §2
HeLa [21] = assay: Induction of mitotic arrest in human HeLa cells assessed as dispersed chromosome spread with three or more tubulin bundles at 0.5 uM after 18 hrs by FITC-conjugated DAPI staining based fluorescence microscopy; assay type: functional, cell-based; outline: as §2

Compound: COc1cc(C(=O)/C=C\Nc2cc(O)ccc2Cl)cc(OC)c1OC
- IC50 (DU-145 [1]): 750 nM
- IC50 (K562): 2500 nM

Compound: COc1cc(C(=O)/C=C\Nc2ccc(C(F)(F)F)cc2)cc(OC)c1OC
- IC50 (DU-145 [1]): 500 nM
- IC50 (K562): 500 nM

Compound: CC(=O)O[C@H]1C(=O)[C@@]2(C)[C@H]([C@H](OC(=O)c3ccccc3)[C@]3(O)C[C@H](OC(=O)[C@H](O)[C@@H](NC(=O)c4ccccc4)c4ccccc4)C(C)=C1C3(C)C)[C@]1(OC(C)=O)CO[C@@H]1C[C@@H]2O [PACLITAXEL]
- inhibition (HeLa [2]): inactive
- Ratio IC50 [3]: >100
- IC50 [4]: 4 nM
- IC50 [5]: 750 nM
- Activity (HeLa [6]): Active

Compound: COc1ccc(C(=O)/C=C\Nc2cc(OC)c(OC)c(OC)c2)cc1
- IC50 (DU-145 [1]): 50000 nM
- IC50 (K562): 75000 nM

Compound: COc1ccc(N/C=C\C(=O)c2cc(OC)c(OC)c(OC)c2)cc1O
- IC50 (DU-145 [1]): 100 nM
- IC50 (K562): 100 nM

Compound: COc1cc(OC)c(C(=O)/C=C\Nc2cc(OC)c(OC)c(OC)c2)c(OC)c1
- IC50 (DU-145 [1]): 35000 nM
- IC50 (K562): 75000 nM

Compound: COc1ccc(N/C=C\C(=O)c2cc(OC)c(OC)c(OC)c2)cc1F
- IC50 (DU-145 [1]): 250 nM
- IC50 (K562): 250 nM

Compound: COc1ccccc1N/C=C\C(=O)c1cc(OC)c(OC)c(OC)c1
- IC50 (DU-145 [1]): 2500 nM
- IC50 (K562): 2500 nM

Compound: COc1ccc(N/C=C\C(=O)c2c(OC)cc(OC)cc2OC)c(OC)c1
- IC50 (DU-145 [1]): 75000 nM
- IC50 (K562): 75000 nM

Compound: COc1cc(OC)c(C(=O)/C=C\Nc2ccccc2O)c(OC)c1
- IC50 (DU-145 [1]): 25000 nM
- IC50 (K562): 75000 nM

Compound: COc1cc(C(=O)/C=C\Nc2ccc3cc[nH]c3c2)cc(OC)c1OC
- IC50 (DU-145 [1]): 100 nM
- IC50 (K562): 200 nM

Compound: COc1cc(C(=O)/C=C\Nc2cccc3[nH]ncc23)cc(OC)c1OC
- IC50 (DU-145 [1]): 750 nM
- IC50 (K562): 2500 nM

Compound: COc1ccc(N/C=C\C(=O)c2cc(OC)c(OC)c(OC)c2)cc1N
- IC50 (DU-145 [1]): 100 nM
- IC50 (K562): 250 nM

Compound: COc1cc(C(=O)/C=C\Nc2ccc3[nH]ccc3c2)cc(OC)c1OC
- IC50 (DU-145 [1]): 200 nM
- IC50 (K562): 500 nM

Compound: COc1cc(C(=O)/C=C\Nc2cccc(O)c2)cc(OC)c1OC
- IC50 (DU-145 [1]): 750 nM
- IC50 (K562): 500 nM

Compound: COc1ccc(N/C=C\C(=O)c2cc(OC)c(OC)c(OC)c2Cl)cc1O
- IC50 (DU-145 [1]): 200 nM
- IC50 (K562): 250 nM

Compound: COc1ccc(N/C=C\C(=O)c2cc(OC)c(OC)c(OC)c2Br)cc1O
- IC50 (DU-145 [1]): 60 nM
- IC50 (K562): 100 nM
- IC50 (BT-20): 750 nM
- IC50 (MCF7): 400 nM
- IC50 (SK-BR-3): 300 nM
- IC50 (BT-474): 100 nM
- fold change (FC) (HeLa [7]): 121
- IC50 (MIA PaCa-2): 800 nM
- IC50 (A549): 900 nM
- IC50 (HeLa [8]): 200 nM
- IC50 [9]: 150 nM
- IC50 (PANC-1): 200 nM
- IC50 (SK-MEL-28): 200 nM
- IC50 [10]: 100 nM
- IC50 (Caco-2): 250 nM
- IC50 (Raji): 200 nM
- IC50 (SNU-5): 250 nM
- IC50 (NCI-N87): 300 nM
- IC50 (HCT-15): 40 nM
- IC50 [4]: 250 nM
- IC50 [5]: 500 nM
- Activity (DU-145 [11]): Dose-dependent effect
- Activity (DU-145 [12]): tde
- Activity (HeLa [13]): Active
- fold change (FC) (HeLa [14]): 2.5
- fold change (FC) (HeLa [15]): 88
- fold change (FC) (HeLa [16]): 2.5
- fold change (FC) (HeLa [17]): 2.95
- Activity (HeLa [18]): Active
- inhibition (HeLa [19]): inactive
- Activity (HeLa [20]): Active
- Activity (HeLa [21]): Active
